From ChEMBL document CHEMBL1137436, “Development of Tyrocidine A analogues with improved antibacterial activity” (2007)

Key:
Assay type in all cases: functional
Bacillus cereus = assay: Antibacterial activity against Bacillus cereus MRL 18731 in presence of 25 mg/L calcium by microdilution method
Outline: (§1)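 CLSI broth microdilution MIC. Compounds dissolved in cation-adjusted Mueller-Hinton broth (CAMHB), or in a little DMSO then broth. Overnight cultures suspended in saline to 0.5 McFarland, diluted 1:100 in CAMHB, added to wells of diluted compound. Drug-free wells quantitatively subcultured to confirm actual colony counts. Calcium at 25 or 50 mg/L.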

Enterococcus faecalis [1] = assay: Antibacterial activity against Enterococcus faecalis ATCC 29212 in presence of 25 mg/L calcium by microdilution method
Outline: (§2)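 CLSI broth microdilution in cation-adjusted Mueller-Hinton broth (CAMHB); compounds dissolved in CAMHB or a little DMSO then broth. Overnight cultures suspended in saline to 0.5 McFarland, diluted 1:100 in CAMHB and added to wells of diluted compound. Drug-free wells subcultured quantitatively for actual colony counts. Calcium at 25 or 50 mg/L as the line states.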

[2] = test system: Staphylococcus epidermidis; assay: Antibacterial activity against methicillin-resistant Staphylococcus epidermidis MRL 19010 in presence of 25 mg/L calcium by microdilution method; outline: as §2
Bacillus subtilis = assay: Antibacterial activity against Bacillus subtilis MRL 18734 in presence of 25 mg/L calcium by microdilution method; outline: as §1
Enterococcus faecalis [3] = assay: Antibacterial activity against vancomycin-resistant Enterococcus faecalis MRL 17001 in presence of 25 mg/L calcium by microdilution method; outline: as §2
Staphylococcus aureus [4] = assay: Antibacterial activity against methicillin-resistant Staphylococcus aureus ATCC 33592 in presence of 25 mg/L calcium by microdilution method; outline: as §2
Staphylococcus aureus [5] = assay: Antibacterial activity against methicillin-susceptible Staphylococcus aureus ATCC 29213 in presence of 25 mg/L calcium by microdilution method; outline: as §2
Escherichia coli = assay: Antibacterial activity against Escherichia coli ATCC 25922 in presence of 25 mg/L calcium by microdilution method; outline: as §1

SMILES | MIC (Bacillus cereus) | MIC (Enterococcus faecalis [1]) | MIC [2] | MIC (Bacillus subtilis) | MIC (Enterococcus faecalis [3]) | MIC (Staphylococcus aureus [4]) | MIC (Staphylococcus aureus [5]) | MIC (Escherichia coli)
CC(C)C[C@@H]1NC(=O)[C@H](CCCN)NC(=O)[C@H](C(C)C)NC(=O)[C@H](Cc2ccc(O)cc2)NC(=O)[C@H](CCCCN)NC(=O)[C@H](CC(N)=O)NC(=O)[C@@H](CCCCN)NC(=O)[C@H](Cc2ccccc2)NC(=O)[C@@H]2CCCN2C(=O)[C@@H](Cc2ccccc2)NC1=O | 16 µg/mL | 32 µg/mL | 4 µg/mL | 2 µg/mL | 8 µg/mL | 16 µg/mL | 16 µg/mL | 32 µg/mL
CC(C)C[C@@H]1NC(=O)[C@H](CCCN)NC(=O)[C@H](C(C)C)NC(=O)[C@H](Cc2ccc(O)cc2)NC(=O)[C@H](CCCCN)NC(=O)[C@H](CC(N)=O)NC(=O)[C@@H](Cc2ccccc2)NC(=O)[C@H](Cc2c(F)c(F)c(F)c(F)c2F)NC(=O)[C@@H]2CCCN2C(=O)[C@@H](Cc2ccccc2)NC1=O | 8 µg/mL | 4 µg/mL | 4 µg/mL | 8 µg/mL | 4 µg/mL | 8 µg/mL | 16 µg/mL | > 256 µg/mL
CC(C)C[C@@H]1NC(=O)[C@H](CCCN)NC(=O)[C@H](C(C)C)NC(=O)[C@H](Cc2ccc(O)cc2)NC(=O)[C@H](CCC(N)=O)NC(=O)[C@H](CC(N)=O)NC(=O)[C@@H](CCCCN)NC(=O)[C@H](Cc2ccccc2)NC(=O)[C@@H]2CCCN2C(=O)[C@@H](Cc2ccccc2)NC1=O | 64 µg/mL | 64 µg/mL | 32 µg/mL | 16 µg/mL | 32 µg/mL | 64 µg/mL | 32 µg/mL | 128 µg/mL
CC(C)C[C@@H]1NC(=O)[C@H](CCCN)NC(=O)[C@H](C(C)C)NC(=O)[C@H](Cc2ccc(O)cc2)NC(=O)[C@H](CCCCN)NC(=O)[C@H](CC(N)=O)NC(=O)[C@@H](CCCCN)NC(=O)[C@H](Cc2c(F)c(F)c(F)c(F)c2F)NC(=O)[C@@H]2CCCN2C(=O)[C@@H](Cc2ccccc2)NC1=O | 4 µg/mL | 16 µg/mL | 4 µg/mL | 2 µg/mL | 4 µg/mL | 8 µg/mL | 8 µg/mL | 32 µg/mL
CC(C)C[C@@H]1NC(=O)[C@H](CCCN)NC(=O)[C@H](C(C)C)NC(=O)[C@H](Cc2ccc(O)cc2)NC(=O)[C@H](CCC(N)=O)NC(=O)[C@H](CC(N)=O)NC(=O)[C@@H](Cc2ccccc2)NC(=O)[C@H](Cc2c(F)c(F)c(F)c(F)c2F)NC(=O)[C@@H]2CCCN2C(=O)[C@@H](Cc2ccccc2)NC1=O | 4 µg/mL | 4 µg/mL | 8 µg/mL | 4 µg/mL | 8 µg/mL | 16 µg/mL | 8 µg/mL | > 256 µg/mL
